This note sets out measurements from ChEMBL document CHEMBL1932977, “Synthesis of pyrazolo[3,4-b]pyridines under microwave irradiation in multi-component reactions and their antitumor and antimicrobial activities - Part 1” (Eur J Med Chem, 2012).

One assay relates to Serratia. Put plainly: Antibacterial activity against Serratia at 10 mg/ml after 24 hrs by cut-plug method. It is filed as functional. Put shortly:
(§1)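 Cut-plug agar diffusion. Bacteria grown on nutrient agar and fungi on Sabouraud agar slopes, strains from a university culture collection. Plates seeded with 1 ml of diluted inoculum (10⁷ CFU/ml) spread after solidification. Wells cut and filled with compound in DMSO at 10 mg/ml. Plates incubated at 30 °C for 24 h, then inhibition-zone diameters (mm) measured.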

Another assay has as its system Bacillus. The assay can be described thus: Antibacterial activity against Bacillus at 10 mg/ml after 24 hrs by cut-plug method. It is filed as functional. A digest of the protocol: as §1
Another assay concerns Enterobacter cloacae. The assay can be described thus: Antibacterial activity against Enterobacter cloacae at 10 mg/ml after 24 hrs by cut-plug method. The format is functional. A digest of the protocol:
as §1

The next assay deals with Escherichia coli. Put plainly: Antibacterial activity against Escherichia coli at 10 mg/ml after 24 hrs by cut-plug method. It is filed as functional. Put shortly:
as §1

Another assay concerns HepG2. The assay can be described thus: Cytotoxicity against human HepG2 by sulforhodamie B colorimetric assay. The format is functional, cell-based. A digest of the protocol: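 HEPG2 human liver cancer cells, compound-treated against untreated control. Read by SRB: TCA-fixed cultures stained 30 min with 0.4% w/v SRB in 1% acetic acid, bound dye extracted with 10 mM Tris, optical density read on a plate reader. Surviving fraction as percent growth. IC50 estimated by probit regression.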

In another assay the test system is Penicillium expansum. Put plainly: Antifungal activity against Penicillium expansum at 10 mg/ml after 24 hrs by cut-plug method. The format is functional. Put shortly: as §1
The next assay relates to Fusarium oxysporum. Put plainly: Antifungal activity against Fusarium oxysporum at 10 mg/ml after 24 hrs by cut-plug method. The format is functional. Put shortly: as §1
The mark [1] stands for this setting: Homo sapiens, HepG2, read-out: IC50.

Converted amounts (≈) assume the structure as drawn. The source made the active and inactive calls. The rule behind the calls is not given here.

As a reminder, the IC50 is the concentration at which inhibition is half-maximal.

On to `COc1ccc(-c2c(C#N)c(-c3ccc(Cl)cc3)nc3c2c(-c2cccnc2)nn3-c2ccccc2)cc1`, for which the “diameter of the inhibition zone (DIZ)” value with Serratia, in the assay on Bacillus, in the assay on Enterobacter cloacae, in the assay with Escherichia coli, in the assay on Penicillium expansum and in the assay with Fusarium oxysporum was “inactive” each time. Besides, in the assay on HepG2 (setting [1]), the IC50 came to 4 µg/mL (≈ 7.78 µM).
Take `COc1ccc(-c2c(C#N)c(-c3ccc(C)cc3)nc3c2c(-c2cccnc2)nn3-c2ccccc2)cc1`: the “diameter of the inhibition zone (DIZ)” value in the assay with Bacillus, with Enterobacter cloacae, with Penicillium expansum and with Fusarium oxysporum was “inactive” throughout. Moreover, the IC50 in the assay with HepG2 (setting [1]) is 4.34 µg/mL (≈ 8.79 µM).
`COc1ccc(-c2c(C#N)c(-c3ccccc3)nc3c2c(-c2cccnc2)nn3-c2ccccc2)cc1`: the “diameter of the inhibition zone (DIZ)” value in the assay on Serratia, with Bacillus, in the assay on Enterobacter cloacae, in the assay on Escherichia coli, with Penicillium expansum and in the assay with Fusarium oxysporum was “inactive” in each case. Further, the IC50 entry in the assay on HepG2 (hepg2) is listed as “Not Active”.
As for `COc1ccc(-c2cc(C(=O)O)nc3c2c(-c2cccnc2)nn3-c2ccccc2)cc1`, the “diameter of the inhibition zone (DIZ)” value in the assay with Penicillium expansum is “inactive”.
Regarding `COc1cccc2c1C(=O)c1c(O)c3c(c(O)c1C2=O)C[C@@](O)(C(=O)CO)C[C@@H]3O[C@H]1C[C@H](N)[C@H](O)[C@H](C)O1` [DOXORUBICIN], the IC50 with HepG2 (setting [1]) amounted to 3.73 µg/mL (≈ 6.86 µM).
Turning to `COc1ccc(-c2c(C#N)c(-c3ccc(F)cc3)nc3c2c(-c2cccnc2)nn3-c2ccccc2)cc1`, the “diameter of the inhibition zone (DIZ)” value in the assay with Bacillus, with Enterobacter cloacae, in the assay with Escherichia coli, in the assay with Penicillium expansum and in the assay on Fusarium oxysporum was “inactive” each time. For the same compound, in the assay on HepG2 (setting [1]), the IC50 was found to be 3.43 µg/mL (≈ 6.89 µM).
Regarding `CCN(CC)c1ccc(-c2cc(C(=O)O)nc3c2c(-c2cccnc2)nn3-c2ccccc2)cc1`, the “diameter of the inhibition zone (DIZ)” value with Serratia, in the assay with Bacillus, in the assay with Enterobacter cloacae, with Escherichia coli and in the assay with Penicillium expansum was “inactive” in each case.
Regarding `O=C(O)c1cc(-c2ccc(Br)cc2)c2c(-c3cccnc3)nn(-c3ccccc3)c2n1`, the “diameter of the inhibition zone (DIZ)” value in the assay on Bacillus, in the assay on Enterobacter cloacae, with Escherichia coli, with Penicillium expansum and in the assay on Fusarium oxysporum was “inactive” each time.
With `COc1ccc(-c2c(C#N)c(-c3ccc([N+](=O)[O-])cc3)nc3c2c(-c2cccnc2)nn3-c2ccccc2)cc1`, the “diameter of the inhibition zone (DIZ)” value in the assay with Serratia, in the assay on Bacillus, with Enterobacter cloacae and in the assay on Fusarium oxysporum was “inactive” each time. Moreover, the IC50 in the assay on HepG2 (setting [1]) was found to be 13.5 µg/mL (≈ 25.7 µM).
For `CN(C)c1ccc(-c2cc(C(=O)O)nc3c2c(-c2cccnc2)nn3-c2ccccc2)cc1`, the “diameter of the inhibition zone (DIZ)” value in the assay on Bacillus, with Escherichia coli and in the assay on Penicillium expansum was “inactive” each time.
As to `COc1ccc(-c2c(C#N)c(-c3cccnc3)nc3c2c(-c2cccnc2)nn3-c2ccccc2)cc1`, the “diameter of the inhibition zone (DIZ)” value in the assay on Serratia, in the assay with Enterobacter cloacae, with Escherichia coli, in the assay with Penicillium expansum and in the assay on Fusarium oxysporum was “inactive” in each case. Besides, the IC50 with HepG2 (setting [1]) was 3.73 µg/mL (≈ 7.76 µM).
For the compound `O=C(O)c1cc(-c2ccc(O)cc2)c2c(-c3cccnc3)nn(-c3ccccc3)c2n1`, the “diameter of the inhibition zone (DIZ)” value in the assay with Bacillus, in the assay with Enterobacter cloacae, in the assay with Escherichia coli and with Penicillium expansum was “inactive” in each case.
In the case of `O=C(O)c1cc(-c2ccccc2)c2c(-c3cccnc3)nn(-c3ccccc3)c2n1`, the “diameter of the inhibition zone (DIZ)” value with Bacillus, in the assay with Enterobacter cloacae, with Escherichia coli, in the assay with Penicillium expansum and in the assay with Fusarium oxysporum was “inactive” in each case.
